According to ChEMBL document CHEMBL3600323, “Structure-Activity and Structure-Property Relationship and Exploratory in Vivo Evaluation of the Nanomolar Keap1-Nrf2 Protein-Protein Interaction Inhibitor” (J Med Chem, 2015):
In brackets after ≈: the same amount, converted by molar mass. Activity calls are given as the source filed them. The calls are words filed in the database; no cut-off is given here.

Assays:
Keap1/Nrf2 = Keap1/Nrf2 (Homo sapiens, UniProt Q14145); test: Inhibition of Keap1 Kelch domain-Nrf2 ETGE (unknown origin) protein-protein interaction incubated for 30 mins by fluorescence polarization competition assay
[1] = Lipophilicity, log D of the compound; type: physicochemical; details: octanol/water
Outline: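 log D at pH 7.4 measured by Avdeef−Bucher potentiometric titration on a Gemini Profiler instrument.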

[2] = Solubility of the compound; type: physicochemical
Outline: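 Intrinsic solubility determined by the pH-metric method, a potentiometric acid−base titration, using the pSOL model.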

Mus musculus [3] = test: Anti-inflammatory in LPS-challenged C57BL/6 mouse model of acute inflammation assessed as reduction in IL17 level at 10 mg/kg, ip for 3 days pre-treated for 3 days followed by LPS challenge 24 hrs after last dose and measured 5 hrs post LPS challenge by ELISA method; type: functional, organism-based
Outline: (§1)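 Female C57BL/6 mice (12−16 weeks), randomised, n = 10 per group; single daily IP injection on days −3, −2, −1, then 300 μg LPS IP 24 h after the last dose (day 0). Controls were saline-only and saline plus LPS, with dexamethasone 10 mg/kg/day as positive control. Sera taken 5 h post-LPS; plasma frozen at −20 °C and cytokines read by double-sandwich ELISA; mean ± SEM.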

Mus musculus [4] = test: Anti-inflammatory in LPS-challenged C57BL/6 mouse model of acute inflammation assessed as reduction in IL12 level at 10 mg/kg, ip for 3 days pre-treated for 3 days followed by LPS challenge 24 hrs after last dose and measured 5 hrs post LPS challenge by ELISA method; type: functional, organism-based; outline: as §1
Mus musculus [5] = test: Anti-inflammatory in LPS-challenged C57BL/6 mouse model of acute inflammation assessed as reduction in IFNgamma level at 10 mg/kg, ip for 3 days pre-treated for 3 days followed by LPS challenge 24 hrs after last dose and measured 5 hrs post LPS challenge by ELISA method; type: functional, organism-based; outline: as §1
Mus musculus [6] = test: Anti-inflammatory in LPS-challenged C57BL/6 mouse model of acute inflammation assessed as reduction in IL6 level at 10 mg/kg, ip for 3 days pre-treated for 3 days followed by LPS challenge 24 hrs after last dose and measured 5 hrs post LPS challenge by ELISA method; type: functional, organism-based; outline: as §1
Mus musculus [7] = test: Anti-inflammatory in LPS-challenged C57BL/6 mouse model of acute inflammation assessed as reduction in TNFalpha level at 10 mg/kg, ip for 3 days pre-treated for 3 days followed by LPS challenge 24 hrs after last dose and measured 5 hrs post LPS challenge by ELISA method; type: functional, organism-based; outline: as §1
Mus musculus [8] = test: Toxicity in LPS-challenged C57BL/6 mouse model of acute inflammation at 80 mg/kg, ip for 3 days pre-treated for 3 days followed by LPS challenge 24 hrs after last dose and measured 5 hrs post LPS challenge; type: organism-based; details: in vivo
Outline: (§2)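 Female C57BL/6 mice (12−16 weeks), n = 10 per group, dosed IP once daily on days −3 to −1, then challenged with 300 μg LPS IP 24 h after the last dose. Body weight and signs of acute toxicity were monitored during the pretreatment period.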

Mus musculus [9] = test: Toxicity in LPS-challenged C57BL/6 mouse model of acute inflammation assessed as changes in body weight at 80 mg/kg, ip for 3 days pre-treated for 3 days followed by LPS challenge 24 hrs after last dose and measured 5 hrs post LPS challenge; type: organism-based; details: in vivo; outline: as §2
Mus musculus [10] = test: Toxicity in LPS-challenged C57BL/6 mouse model of acute inflammation at 10 mg/kg, ip for 3 days pre-treated for 3 days followed by LPS challenge 24 hrs after last dose and measured 5 hrs post LPS challenge; type: organism-based; details: in vivo; outline: as §2
Mus musculus [11] = test: Toxicity in LPS-challenged C57BL/6 mouse model of acute inflammation assessed as changes in body weight at 10 mg/kg, ip for 3 days pre-treated for 3 days followed by LPS challenge 24 hrs after last dose and measured 5 hrs post LPS challenge; type: organism-based; details: in vivo; outline: as §2

Sequence of Keap1/Nrf2 (Q16236 whole entry, the tested form may be a part): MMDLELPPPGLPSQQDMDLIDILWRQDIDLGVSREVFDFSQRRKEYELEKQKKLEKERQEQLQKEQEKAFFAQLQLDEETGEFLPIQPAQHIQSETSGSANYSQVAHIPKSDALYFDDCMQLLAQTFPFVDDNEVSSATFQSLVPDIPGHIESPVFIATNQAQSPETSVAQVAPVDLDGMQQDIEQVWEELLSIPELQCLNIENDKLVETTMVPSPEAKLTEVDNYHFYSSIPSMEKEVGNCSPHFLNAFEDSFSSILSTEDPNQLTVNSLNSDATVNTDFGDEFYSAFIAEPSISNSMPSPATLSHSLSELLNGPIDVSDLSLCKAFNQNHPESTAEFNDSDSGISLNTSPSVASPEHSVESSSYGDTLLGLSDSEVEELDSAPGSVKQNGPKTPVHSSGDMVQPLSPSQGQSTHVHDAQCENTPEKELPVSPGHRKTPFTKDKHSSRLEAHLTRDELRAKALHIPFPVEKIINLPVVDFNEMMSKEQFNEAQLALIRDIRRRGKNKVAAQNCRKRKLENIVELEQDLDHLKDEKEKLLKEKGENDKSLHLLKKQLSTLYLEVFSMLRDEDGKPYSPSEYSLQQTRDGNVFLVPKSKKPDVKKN
Sequence of Keap1/Nrf2 (Q14145 whole entry, the tested form may be a part): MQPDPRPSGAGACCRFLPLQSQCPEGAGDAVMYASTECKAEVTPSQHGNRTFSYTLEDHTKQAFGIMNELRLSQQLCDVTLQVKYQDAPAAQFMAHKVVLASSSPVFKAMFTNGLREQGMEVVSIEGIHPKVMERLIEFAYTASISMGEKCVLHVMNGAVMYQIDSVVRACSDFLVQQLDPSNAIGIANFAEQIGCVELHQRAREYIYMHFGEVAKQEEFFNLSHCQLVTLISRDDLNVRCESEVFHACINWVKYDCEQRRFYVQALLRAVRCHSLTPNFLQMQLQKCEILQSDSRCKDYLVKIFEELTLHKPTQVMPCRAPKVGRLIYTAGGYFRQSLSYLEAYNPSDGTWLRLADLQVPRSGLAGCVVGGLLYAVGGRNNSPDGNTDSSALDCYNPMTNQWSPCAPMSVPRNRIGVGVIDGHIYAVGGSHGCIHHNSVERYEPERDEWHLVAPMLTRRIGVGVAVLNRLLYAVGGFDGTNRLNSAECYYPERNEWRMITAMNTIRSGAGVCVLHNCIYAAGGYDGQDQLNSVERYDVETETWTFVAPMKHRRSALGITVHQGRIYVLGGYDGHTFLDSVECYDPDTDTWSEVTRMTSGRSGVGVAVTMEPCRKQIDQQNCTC

Row | IC50 (Keap1/Nrf2) | logD [1] | solubility ([2]; read-out: solubility) | SMILES | other results
1 | 10.2 µM |  |  | COc1ccc(S(=O)(=O)N(CC(=O)O)c2cc(C)c(N(CC(=O)O)S(=O)(=O)c3ccc(OC)cc3)cc2C)cc1 | 
2 | 0.0474 µM | 3.9 | 5 µg/mL (≈ 7.64 µM) | O=C(O)CN(c1ccc(N(CC(=O)O)S(=O)(=O)c2cccc3ccccc23)c2ccccc12)S(=O)(=O)c1cccc2ccccc12 | 
3 | 0.0502 µM | 5.2 | 1.6 µg/mL (≈ 2.4 µM) | CC(C)(C)c1ccc(S(=O)(=O)N(CC(=O)O)c2ccc(N(CC(=O)O)S(=O)(=O)c3ccc(C(C)(C)C)cc3)c3ccccc23)cc1 | 
4 | 1.86 µM |  |  | COc1ccc(S(=O)(=O)N(CC(=O)O)c2cccc3c(N(CC(=O)O)S(=O)(=O)c4ccc(OC)cc4)cccc23)cc1 | 
5 | 0.118 µM | 0.65 | 1100 µg/mL (≈ 1820 µM) | N#Cc1ccc(S(=O)(=O)N(CC(=O)O)c2ccc(N(CC(=O)O)S(=O)(=O)c3ccc(C#N)cc3)c3ccccc23)cc1 | 
6 | 0.0181 µM | 0.93 | 248 µg/mL (≈ 426 µM) | Cc1ccc(S(=O)(=O)N(CC(=O)O)c2ccc(N(CC(=O)O)S(=O)(=O)c3ccc(C)cc3)c3ccccc23)cc1 | 
7 | 0.0543 µM | 1.16 | 3800 µg/mL (≈ 6430 µM) | O=C(O)CN(c1ccc(N(CC(=O)O)S(=O)(=O)c2ccc(F)cc2)c2ccccc12)S(=O)(=O)c1ccc(F)cc1 | 
8 | 0.0422 µM | 1.89 |  | CCCCc1ccc(S(=O)(=O)N(CC(=O)O)c2ccc(N(CC(=O)O)S(=O)(=O)c3ccc(CCCC)cc3)c3ccccc23)cc1 | solubility [2]: 0.006 µg/mL (≈ 0.009 µM)
9 | 0.602 µM |  |  | COc1ccc(S(=O)(=O)N(CC(=O)O)c2ccc(N(CC(=O)O)S(=O)(=O)c3ccc(OC)cc3)c(OC)c2)cc1 | 
10 | 0.179 µM | 0.93 | 12.3 µg/mL (≈ 17 µM) | O=C(O)CN(c1ccc(N(CC(=O)O)S(=O)(=O)c2ccc(OC(F)(F)F)cc2)c2ccccc12)S(=O)(=O)c1ccc(OC(F)(F)F)cc1 | 
11 | 0.0343 µM | 0.45 | 183 µg/mL (≈ 330 µM) | O=C(O)CN(c1ccc(N(CC(=O)O)S(=O)(=O)c2ccccc2)c2ccccc12)S(=O)(=O)c1ccccc1 | 
12 |  |  | 388 µg/mL (≈ 631 µM) | COc1ccc(S(=O)(=O)N(CC(=O)O)c2ccc(N(CC(=O)O)S(=O)(=O)c3ccc(OC)cc3)c3ccccc23)cc1 | 
13 |  |  |  | C[C@@H]1C[C@H]2[C@@H]3CCC4=CC(=O)C=C[C@]4(C)[C@@]3(F)[C@@H](O)C[C@]2(C)[C@@]1(O)C(=O)CO | inhibition (Mus musculus [3]): Active; inhibition (Mus musculus [4]): Active; inhibition (Mus musculus [5]): Active; inhibition (Mus musculus [6]): Active; inhibition (Mus musculus [7]): Active
14 | 1.67 µM |  |  | COc1ccc(S(=O)(=O)N(CC(=O)O)c2ccc(N(CC(=O)O)S(=O)(=O)c3ccc(OC)cc3)c(C)c2)cc1 | 
15 | 0.0423 µM | 2.11 | 1200 µg/mL (≈ 1920 µM) | O=C(O)CN(c1ccc(N(CC(=O)O)S(=O)(=O)c2ccc(Cl)cc2)c2ccccc12)S(=O)(=O)c1ccc(Cl)cc1 | 
16 | 0.0365 µM | 4.29 | 5.7 µg/mL (≈ 8 µM) | O=C(O)CN(c1ccc(N(CC(=O)O)S(=O)(=O)c2ccc(Br)cc2)c2ccccc12)S(=O)(=O)c1ccc(Br)cc1 | 
17 | 0.0661 µM | 0.89 | 16 µg/mL (≈ 26 µM) | COc1cccc(S(=O)(=O)N(CC(=O)O)c2ccc(N(CC(=O)O)S(=O)(=O)c3cccc(OC)c3)c3ccccc23)c1 | 
18 | 0.122 µM | 2.81 | 12.3 µg/mL (≈ 17.8 µM) | O=C(O)CN(c1ccc(N(CC(=O)O)S(=O)(=O)c2ccc(C(F)(F)F)cc2)c2ccccc12)S(=O)(=O)c1ccc(C(F)(F)F)cc1 | 
19 | 0.979 µM | 3.44 | 20 µg/mL (≈ 31.3 µM) | Cc1cc(C)c(S(=O)(=O)N(CC(=O)O)c2ccc(N(CC(=O)O)S(=O)(=O)c3c(C)cc(C)cc3C)c3ccccc23)c(C)c1 | 
20 | 0.966 µM |  |  | Cc1ccc(S(=O)(=O)N(CC(=O)O)c2ccc(N(CC(=O)O)S(=O)(=O)c3ccc(C)cc3)cc2)cc1 | 
21 | 1.45 µM |  |  | COc1ccc(S(=O)(=O)N(CC(=O)O)c2ccc(N(CC(=O)O)S(=O)(=O)c3ccc(OC)cc3)cc2)cc1 | 
22 |  | 1.02 | 5000 µg/mL (≈ 7480 µM) | CC(=O)Nc1ccc(S(=O)(=O)N(CC(=O)O)c2ccc(N(CC(=O)O)S(=O)(=O)c3ccc(NC(C)=O)cc3)c3ccccc23)cc1 | Activity (Mus musculus [8]): Non-toxic; Activity (Mus musculus [9]): Non-toxic; Activity (Mus musculus [10]): Non-toxic; Activity (Mus musculus [11]): Non-toxic
